HTRA1 inh – HTRA1 (human) protease inhibition; hit rate 0.5% among 340,000; AID 504803; recombinant HTRA1, FP-rhodamine activity-based probe, fluorescence polarization; inhibition, % at 5.96 µM; in the data active means inhibition above about 36%
ABHD4 inh – inhibits mouse alpha/beta hydrolase domain 4; AID 720543; inhibition, % at 8.92 µM; Q8VD66; hit rate 0.54% among 370,000; purified mABHD4, FP-Rh probe fluorescence polarization;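 active means inhibition exceeding the mean over every tested compound plus 3 SD, cut at about 30% in these data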
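system = mouse ABHD4 enzyme, wild type | medium = HEPES pH 7.0, NaCl, Pluronic buffer | also added = FP-Rh probe | incubation = Enzyme–compound pre-incubation 45 min, then probe 60 min, both 25 °C | technique = fluorescence polarization, excitation 525 nm, emission 598 nm, BODIPY TMR filters | controls = S159A mutant high control, sample median low control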
pPAFAH FP inh – inhibitors of human plasma PAF acetylhydrolase (pPAFAH); Q13093; recombinant pPAFAH, FP-rhodamine probe fluorescence polarization; hit rate 1.5% among 330,000; inhibition, % at 3.39 µM;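 active means inhibition above the mean inhibition across the screen plus 3 SD, cut at about 25% in these data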;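 further: inhibitors block binding of the rhodamine activity-based probe so polarization drops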
SIAE inh – human SIAE inhibition, primary screen | inhibition, % at 9.66 µM | SIAE FP-Rh probe binding, fluorescence polarization | hit rate 0.69% among 370,000 | Q9HAT2;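 active means inhibition above a cutoff: mean of compounds within the control limits plus 3 SD of those, cut at about 17% in these data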
Target sequence (Q9HAT2 whole entry, looked up): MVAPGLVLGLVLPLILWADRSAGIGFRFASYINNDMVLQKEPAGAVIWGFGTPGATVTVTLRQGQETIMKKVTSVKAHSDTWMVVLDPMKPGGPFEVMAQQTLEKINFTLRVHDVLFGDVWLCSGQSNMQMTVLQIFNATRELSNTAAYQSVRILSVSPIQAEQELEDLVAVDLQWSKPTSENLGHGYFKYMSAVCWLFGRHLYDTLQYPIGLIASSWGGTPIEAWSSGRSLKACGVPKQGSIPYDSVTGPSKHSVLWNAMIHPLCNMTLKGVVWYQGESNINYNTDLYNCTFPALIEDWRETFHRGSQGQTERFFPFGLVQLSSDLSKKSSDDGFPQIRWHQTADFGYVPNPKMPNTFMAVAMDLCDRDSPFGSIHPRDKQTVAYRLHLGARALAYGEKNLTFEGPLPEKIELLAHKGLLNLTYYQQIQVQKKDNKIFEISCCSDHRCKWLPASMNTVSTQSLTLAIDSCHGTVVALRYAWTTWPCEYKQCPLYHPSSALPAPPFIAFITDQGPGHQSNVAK
TCR CD3 inh – human TCR-CD3 binding inhibition | TAMRA-labeled TCR probe fluorescence, biochemical | inhibition, % at 9.4 µM | hit rate 0.37% among 360,000 | AID 651800; in the data active means inhibition above about 19%;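 further: recombinant mutant TCR 2C K166C tagged with TAMRA read by polarization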
ABHD4 confirm – confirmation of mouse ABHD4 inhibitors; shares compounds with ABHD4 inh; purified mABHD4, FP-Rh probe fluorescence polarization; inhibition, % at 8.92 µM; hit rate 55% among 1,800; AID 720658;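 active means mean inhibition across replicates above the hit cutoff set in the primary screen, cut at about 30% in these data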
Of the large screens only hits and unclear results are named; the others gave an inactive call (follow-up assays come after a bar, where shown). An excerpt weighted towards active compounds, which were near 2.3% of everything screened.

COc1cc(CNc2ccc3[nH]c(=O)[nH]c3c2)ccc1OCc1ccccc1	ABHD4 inh 30 | ABHD4 confirm inactive
COC(=O)c1c(C)oc2c1cc(NS(=O)(=O)c1ccc(C(=O)O)cc1)c1ccccc12	ABHD4 inh 34 | ABHD4 confirm inactive
N#Cc1cccc(NC(=O)OC2CCC23CCC(c2ccccc2)CC3)c1 (stereo not drawn)	none (no result: HTRA1 inh, pPAFAH FP inh, TCR CD3 inh)
CN(C)CCNc1cccc2sc3ccc(O)cc3c(=O)c12	ABHD4 inh 31 (no result: HTRA1 inh, pPAFAH FP inh) | ABHD4 confirm inactive
Cc1cc(C)nc(OC(C(=O)O)C(OCCC(C)C)(c2ccccc2)c2ccccc2)n1 (stereo not drawn)	ABHD4 inh 35 | ABHD4 confirm 47
CC1(C)OC(=O)C(=CNc2cccc(O)c2)C(=O)O1	none
CCOC(=O)c1ccc(N2CSC3=C(C#N)C(c4ccc(OC)cc4OC)CC(=O)N3C2)cc1 (stereo not drawn)	none
CCC(NC(C)C)C(O)c1ccc(O)c(O)c1 (stereo not drawn)	none
CC1OC(CC(=O)O)CC2=C1C(=O)c1c(O)cccc1C2=O (stereo not drawn)	ABHD4 inh 40 (no result: pPAFAH FP inh) | ABHD4 confirm 44
COc1ccc2c(c1)CCCN2C(=O)C1CCCN(S(=O)(=O)c2cc(OC)ccc2OC)C1 (stereo not drawn)	none (no result: HTRA1 inh, pPAFAH FP inh, TCR CD3 inh)
CN1c2ccsc2/C(=N/Nc2ccccc2)CS1(=O)=O	ABHD4 inh 32 | ABHD4 confirm inactive
Cc1ccc(Cn2c(=O)n(Cc3ccc(C(=O)NCC4COC4)cc3)c(=O)c3ccccc32)cc1	none (no result: HTRA1 inh, pPAFAH FP inh, TCR CD3 inh)
CCOc1cc2c(c3c1C(c1ccccc1)N(S(=O)(=O)c1ccc(C)cc1)C3)C(=O)C=CC2=O (stereo not drawn)	ABHD4 inh 48 (no result: HTRA1 inh, pPAFAH FP inh) | ABHD4 confirm 60
Cc1ccccc1C1C(C#N)=C(N)N(N(C)C)C2=C1C(=O)CC(C)(C)C2 (stereo not drawn)	none
Cc1c(C#N)c(O)[nH]c(=O)c1N=Nc1ccc(S(N)(=O)=O)cc1	ABHD4 inh 39 | ABHD4 confirm 47
O=C(C[C@H]1CC[C@@H]2[C@H](COC[C@@H](O)CN2Cc2cccc(F)c2)O1)NCC1CCCCC1	none (no result: HTRA1 inh, pPAFAH FP inh)
N#C/C(=C/C1=C(N2CCOCC2)C(=C/c2ccc(Cl)cc2Cl)/CC1)C(=O)Nc1ccccc1F	ABHD4 inh 40 (no result: pPAFAH FP inh) | ABHD4 confirm inactive
O=C(O)c1ccc(NS(=O)(=O)c2ccc3c(c2)C(=O)c2ccccc2C3=O)cc1	ABHD4 inh 36 (no result: HTRA1 inh) | ABHD4 confirm 58
CCOC(=O)[C@]12CCC=C1N(Cc1ccco1)C(=O)[C@H](CC(=O)NCC1CCCCC1)C2	none (no result: HTRA1 inh, pPAFAH FP inh)
O=C(O)c1ccc(Cl)c(S(=O)(=O)Nc2ccccc2Cc2ccccc2)c1	ABHD4 inh 30 | ABHD4 confirm inactive
CC1CCN(C2=NC(=O)N(c3ccc(Br)cc3)C(=O)C2)CC1	none (no result: HTRA1 inh, pPAFAH FP inh, TCR CD3 inh)
Oc1ccc(/C=N/Nc2nc(N3CCCC3)nc(N3CCCC3)n2)cc1O	ABHD4 inh 30 | ABHD4 confirm inactive
CC(C)CCN1C(=O)c2cccc3c(N)ccc(c23)C1=O	ABHD4 inh 50 | ABHD4 confirm 62
COc1cccc(-c2cc3nc(NCCN4CCCC4)n(C)c(=O)c3s2)c1	none (no result: HTRA1 inh, pPAFAH FP inh)
C[C@@H]1CN([C@H](C)CO)S(=O)(=O)c2ccc(C#Cc3ccccc3F)cc2O[C@H]1CN(C)C(=O)c1ccc2c(c1)OCO2	none (no result: pPAFAH FP inh)
O=C1C(Cl)=C(Nc2ccc(O)cc2)C(=O)c2ccccc21	ABHD4 inh 41 | ABHD4 confirm 54
Nc1ncc(N=Nc2cc(C(=O)O)ccc2Cl)s1	ABHD4 inh 42, pPAFAH FP inh 26 | ABHD4 confirm 62
CC(=O)c1cccc(N(C(=O)Cn2nnc3ccccc32)C(C(=O)NC2CCCCC2)c2cn(C)nc2C)c1 (stereo not drawn)	none
CN(C)C(=O)C[C@H]1CC[C@H]2[C@H](COc3ccc(NC(=O)C4CC4)cc3C(=O)N2C)O1	none (no result: HTRA1 inh, pPAFAH FP inh, TCR CD3 inh)
Cc1cccn2c(CNCCSc3nccn3C)c(C(=O)N3CCCCC3)nc12	ABHD4 inh 35 | ABHD4 confirm inactive
COCc1cn(-c2cccc(-c3noc4c3C(=O)N(CC(=O)N3CCOCC3)CC4)c2)nn1	ABHD4 inh 32 (no result: HTRA1 inh, pPAFAH FP inh, TCR CD3 inh) | ABHD4 confirm inactive
NC(=S)NN=Cc1nccc2ccccc12	none (no result: pPAFAH FP inh)
COc1cccc(CNC(=O)C2CCN(c3nc(OC)nc(OC)n3)CC2)c1	none (no result: HTRA1 inh, pPAFAH FP inh, TCR CD3 inh)
CC(=O)NCCNc1nc(NC(C)C)nc2cc(-c3ccccc3)sc12	none (no result: HTRA1 inh, pPAFAH FP inh)
Cc1cccc(-c2nnc(SCc3cccc4ccccc34)n2-c2ccc(Cl)cc2)c1	none (no result: HTRA1 inh, pPAFAH FP inh, TCR CD3 inh)
CCCCCCCCN1C(=O)[C@@H](CC(=O)N2CCCCC2)C[C@@]2(C(=O)OC)C1=C[C@H](COCc1ccccc1)O[C@@H]2C	none (no result: HTRA1 inh, pPAFAH FP inh, TCR CD3 inh)

Source: PubChem BioAssay (The Scripps Research Institute Molecular Screening Center)
